Screening data (PubChem)
This is a sample that favours compounds with a hit; in the whole collection about 11% have one here.
S1P1 ag pot: agonists and agonism potentiators of human S1P1 receptor; P21453; S1P1 CRE-bla cells, forskolin, beta-lactamase FRET, potentiator mode; S1P1 agonist co-added at EC20, 2 nM; 100% = saturating reference agonist, 0% = basal; activation, % at 9.5 µM; 56,000 compounds, 0.57% hits;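 active = activation above a cutoff set at the mean activation of all tested compounds plus 3 SD, cut at about 54% in these data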;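 also: forskolin at 4 µM as EC80 and the EC20 agonist is SEW2871; 100% = SEW2871 at its EC100 plus forskolin at EC80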
S1P3 ag: agonists of human S1P3 receptor | S1P3 NFAT-BLA reporter cells, agonism, FRET ratio; relative to 1 µM S1P, basal subtracted | 60,000 compounds, 0.1% hits | activation, % at 4.5 µM | Q99500;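 active = activation above the screen-wide mean plus 3 SD, cut at about 4.5% in these data, passing the limit was not always enough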
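Measure – % activation relative to 1 µM S1P (100%), per plate · System – stable CHO line with human S1P3, Gα16, NFAT-BLA reporter · Timing – cells plated overnight, compound 4 h 37 °C, substrate 2 h RT · Technique – fluorescent BLA substrate, ex 405 nm, em 460/535 nm ratio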
M1 antagonist: antagonists of rat M1 muscarinic receptor; P08482; CHO-M1 cells, Fluo-4 calcium, ACh EC80 antagonist mode; hits give low values; B-score at 10 µM; 64,000 compounds, 3.4% hits; AID 628;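 active = calcium fluorescence response, raw or row-and-column corrected B-score, differing from the plate sample mean either way at a set confidence level, mostly lower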
Target sequence (P08482 whole entry, looked up): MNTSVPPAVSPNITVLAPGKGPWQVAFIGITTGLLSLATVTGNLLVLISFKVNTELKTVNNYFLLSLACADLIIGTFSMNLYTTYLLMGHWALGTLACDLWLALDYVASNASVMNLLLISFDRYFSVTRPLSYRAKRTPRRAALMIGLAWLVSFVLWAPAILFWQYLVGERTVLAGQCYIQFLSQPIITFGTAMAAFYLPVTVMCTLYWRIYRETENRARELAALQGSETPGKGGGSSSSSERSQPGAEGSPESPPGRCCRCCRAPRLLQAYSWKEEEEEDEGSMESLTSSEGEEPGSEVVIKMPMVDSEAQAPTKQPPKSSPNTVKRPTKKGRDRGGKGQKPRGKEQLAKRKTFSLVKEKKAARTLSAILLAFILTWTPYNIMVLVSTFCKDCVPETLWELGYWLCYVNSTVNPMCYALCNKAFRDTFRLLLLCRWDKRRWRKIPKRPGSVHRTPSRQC
D1 allo mod: allosterically modulates the human D1 dopamine receptor; P21728; HEK293 D1, CRE-luciferase, dopamine EC30 potentiation; actives deviate in either direction; B-score at 10 µM; 58,000 compounds, 5.9% hits; AID 641;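 active = luminescence count or its row- and column-corrected plate score outside the 99.7% band of the plate's sample wells, on either side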
M1 ag: activates the M1 muscarinic receptor; CHO-M1 cells, Fluo-4 calcium fluorescence, agonist mode; hits give high values; B-score at 10 µM; 64,000 compounds, 3% hits; AID 626;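 active = fluorescence rise, raw or as B-score row- and column-corrected plate score, outside the 99.7% band of its plate's samples, either direction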
Numbers without * were called inactive; nt = no result given.

SMILES | S1P1 ag pot | S1P3 ag | M1 antagonist | D1 allo mod | M1 ag
COC(=O)c1ccccc1NC(=O)CN(C)S(=O)(=O)c1cc(C)ccc1OC | -12.3 | -0.5 | 0.266 | -0.393 | 0.695
COc1ccc2sc(NC(=O)c3ccco3)nc2c1 | 13.9 | -0.8 | 0.68 | -5.67* | -1.09
CCN1CCN(Cc2coc3ccc(C)cc3c2=O)CC1 | -8.8 | -2.1 | -0.258 | -0.126 | 0.0122
Cc1ccc(C)c(N2CCN(C(=O)c3ccc(NS(=O)(=O)c4c(C)noc4C)cc3)CC2)c1 | -58.3 | -0.5 | 2.24* | -0.835 | 0.0905
CC1(C)CSC(=S)N1S(=O)(=O)c1ccccc1 | -6.0 | 1.1 | 0.845 | -1.28 | -1.03
CC(C)C(=O)Nc1cccc(C(=O)NCc2ccc3c(c2)OCO3)c1 | 7.1 | -1.2 | 0.24 | -0.647 | 0.384
CN(C(=O)c1ccc(NC(=O)c2cnccn2)cc1)C1CCCCC1 | nt | nt | -0.0422 | -0.0486 | -0.527
CCCCCCNC(=O)C(C#N)c1nc2ccccc2nc1N1CCCC1 (centres undefined) | 22.0 | -2.0 | 1.14* | -1.06 | -0.0989
Cn1c(=O)[nH]c(=O)c2c1nc(Br)n2CCC(=O)c1ccccc1 | -11.2 | -0.1 | -0.407 | 1.76 | 0.0734
O=S(=O)(Nc1ccc2c(c1)OCCO2)c1ccc2oc3ccccc3c2c1 | 71.6* | 0.4 | -0.0117 | -1.11 | 0.293
COc1ccc(OC)c(NC2=NC3(CCCCC3)N=C(N)N2)c1 | 22.9 | -0.8 | -0.494 | -5.21* | 0.0346
Nc1c(N2CCOCC2)cc(Cl)c2nonc12 | -1.0 | -0.4 | 0.649 | -4.83* | 0.415
O=C(CCC1CCCCC1)NCc1ccncc1 | nt | -1.3 | -1.49 | -0.0684 | -1.25
COc1ccc(C)cc1NS(=O)(=O)c1cccc2nonc12 | nt | nt | 0 | -0.86 | 0.259
Cn1c(C(=O)NCCCN2CCOCC2)cc2c(=O)n(C)c3ccccc3c21 | -24.2 | -1.1 | -0.344 | -0.304 | -0.365
Cc1cc(-c2ccco2)n(CC(=O)O)n1 | -1.8 | -0.6 | 0.155 | -4.33* | 1.11
CCC(CC)C(=O)Nc1cc(C)cc(C)c1 | 1.6 | -0.4 | 3.27* | -0.011 | -0.0328
O=C(CCCc1cccs1)N1CCN(S(=O)(=O)c2ccccc2Br)CC1 | 27.7 | -0.1 | 0.00988 | -0.0361 | -0.821
Cc1cccn2c(=O)c3cc(C(=O)NC(C)C)c(=N)n(Cc4ccncc4)c3nc12 | -3.6 | 0.1 | nt | -0.373 | nt
Cc1cccc(NC(=O)Cn2nnc(-c3cccs3)n2)c1C | 11.5 | -0.5 | 0.01 | -1.06 | -0.647
O=c1c2nnn(Cc3ccccc3)c2ncn1C/C=C/c1ccccc1 | -0.6 | -1.1 | -0.629 | 0.00261 | -0.964
Cc1ccc(C)c(N(CC(=O)N(C)C)S(C)(=O)=O)c1 | nt | -0.5 | 1.26* | -0.448 | 1.45
O=C(Cn1c(=O)n(-c2ccccc2)c(=O)n1CC(=O)N1CCCCC1)N1CCCCC1 | -2.5 | -0.2 | 1 | -0.00447 | -0.681
COc1ccc(CNc2nc3c(c(C(F)(F)F)n2)CCCCC3)cc1 | nt | nt | 0.123 | nt | -0.249
c1ccc2c(c1)CCN2CCN1CCc2ccccc21 | 5.9 | -0.4 | 0.0109 | -3.23* | 0.00968
SMILES | S1P1 ag pot | S1P3 ag | M1 antagonist | D1 allo mod | M1 ag
O=C(NCc1ccccc1)N1CCN(c2ccc(Cl)c(Cl)c2)CC1 | 99.8* | -1.0 | -0.771 | 0.00225 | -1.24
Cc1cc(C)n2nc(S(=O)(=O)NC3CCCCC3)nc2n1 | -31.4 | -0.3 | 0.113 | -0.222 | 2.32
COC(=O)C(C)Sc1nc2c(cnn2-c2ccc(C)cc2)c(=O)[nH]1 (centres undefined) | -15.5 | -0.2 | 0.189 | 1.53 | 0.449
O=S(=O)(NCCc1ccccc1F)c1cccc(S(=O)(=O)N2CCOCC2)c1 | nt | nt | -0.322 | -0.737 | -1.17
Cc1cc(C)n(-c2nc(NCCCO)c3c4c(sc3n2)CCCC4)n1 | -83.7 | 41.1* | -1.11 | 0.542 | 0.729
CCn1c(=O)cc(SCC(=O)NCc2cccnc2)c2ccccc21 | -15.7 | -0.5 | -0.479 | 0.211 | -1.83
CCC(=O)Nc1cc2c(cc1C(C)=O)OCCO2 | nt | nt | 0.744 | 0.911 | -0.54
Cc1cc(C)n(-c2nc3ccccc3c(=O)n2OCCOc2ccccc2)n1 | 54.9 | -0.3 | 0.0281 | -0.142 | -0.251
O=c1c(Cc2ccccc2O)c(O)nc2n1CCCS2 | 9.9 | -0.3 | 0.0831 | -2.33* | 0.63
CC(=O)Nc1ccc(S(=O)(=O)NC2=NCN(CCOC(=O)c3ccccc3)CN2)cc1 | -5.9 | -1.5 | 0.317 | -5.21* | -0.753
CCOC(=O)c1ccc(N2C(=O)CC(SCC(N)C(=O)OCC)C2=O)cc1 (centres undefined) | nt | nt | 0.246 | -0.352 | 0.287
CCN(CC)CCCN1C(=O)c2oc3ccccc3c(=O)c2C1c1cccnc1 (centres undefined) | 22.0 | -1.2 | 0.46 | -0.0503 | 0.0867
CCc1nn(CC(=O)NCCCN(CC)Cc2ccccc2)c(=O)c2cc3sccc3n12 | 21.4 | -0.8 | -0.317 | -4.58* | 0.325
COc1ccc(/C(O)=C2/C(=O)C(=O)N(CCN(C)C)C2c2ccccc2)cc1Cl (centres undefined) | 21.5 | -1.4 | 1.03* | nt | -0.805
c1ccc(CSc2nnc(-c3ccncc3)o2)cc1 | 45.0 | 2.8 | nt | nt | nt
O=C(CN1CCN(c2ncccn2)CC1)N1CCN(C(c2ccccc2)c2ccccc2)CC1 | nt | nt | -1.08 | -0.496 | -0.944
CCCCn1c(CN2CCN(c3cccc(Cl)c3)CC2)nc2c1c(=O)n(C)c(=O)n2C | -2.7 | 0.7 | -0.445 | -2.88* | 0.019
COc1ccc(N2CCN(CCNC(=O)C3CCN(S(=O)(=O)c4cccs4)CC3)CC2)cc1 | 10.7 | -1.7 | -0.0352 | -0.933 | -0.727
Cc1cccc(-c2nc3ccccc3c3nncn23)c1 | -12.1 | -0.9 | 0.569 | 14.5* | -0.229
CC1CCN(c2nc3c(c(=O)[nH]c(=O)n3C)n2CCSc2ncccn2)CC1 | -20.5 | -1.5 | 0.0668 | 0.441 | 0.345
CCCCCOc1ccc(C(=O)NCC(=O)NCC(=O)OCC)cc1 | -3.0 | -1.7 | -0.279 | 0.000524 | -1.27
O=C(Nc1ccc(-c2nc3cccnc3s2)cc1)c1ccco1 | 36.1 | -0.6 | -0.793 | -5.01* | 0.225
Cc1cc(C)cc(N2CCCn3c2nc2c3c(=O)n(CC(=O)OCc3ccccc3)c(=O)n2C)c1 | -1.7 | -1.0 | -0.336 | -1.11* | -0.204
O=c1c2ccccc2nc2n1CCCCN2 | -12.9 | -0.8 | -0.226 | -0.549 | -0.468
Fc1ccc(OCc2nn3cnnc3s2)cc1 | -2.7 | 0.0 | nt | -3.98* | nt
N#Cc1c(N)nc2c(c1-c1ccc3c(c1)OCO3)CCCCCC2 | nt | nt | 0.0243 | nt | -0.0202
O=C(CCCSc1nc2ccccc2[nH]1)NC1=NCCS1 | nt | nt | 1.72* | nt | 1.32
CCCC1(C(=O)OCC)NC(c2ccc(N(C)C)cc2)C2C(=O)N(c3ccccc3)C(=O)C21 (centres undefined) | 2.9 | -0.7 | -0.188 | -0.732 | 1.47
